Test: Toxicity liver stage against HepG2, at 10uM
Type: cell-based
Set-up: test concentration 10 uM, cell line HepG2-A16-CD81EGFP
Settings: human, HepG2-A16-CD81EGFP cells; read-out: INHIBITION
Procedure, shortened: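 Uninfected HepG2-A16-CD81EGFP cells, 3 × 10^3 per well, 1536-well, plated on prespotted compound at 10 μM final, parasite-free screening media added to match infected plates; puromycin 10 μM positive, DMSO 0.5% negative; run in parallel with 48 h PbLuc assay at 37 °C, 5% CO2; viability by CellTiter-Glo luminescence, normalized to controls.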

Compound | cytotoxicity at 10 µM [%]
Cc1ccc(CN2CCCC(c3nn(C)c4nccnc34)C2)s1 (stereo unspecified) | -10.6
CN(C)C(=O)CN1CCC2(CCN(Cc3nccs3)CC2)C1=O | 1.31
CC(C)N1[C@H](CN2CCCC2)C[C@@H]2CN(Cc3cnn(C)c3)CC[C@@H]21 | -147
CN1CCCN(C(=O)NCc2cc(Br)cs2)CC1 | -16.7
CN(C)C(=O)CN1CCC2(CCCN(c3ncc(F)cn3)C2)C1=O (stereo unspecified) | 9.51
CC(C)CNC(=O)c1sccc1-n1cnnn1 | 0.00426
Cc1nc2cc(O)nn2c(C)c1CCC(=O)NCCCC(C)C | -1.52
CC(C)c1nnc2n1CCN(C(=O)c1ccc(-n3cnnc3)cc1)C2 | -11.5
CCOC(=O)Cc1csc(NC(=O)c2cc3n(n2)CCCO3)n1 | -11.9
COc1ccc2ccccc2c1CNCC1CCS(=O)(=O)C1 (stereo unspecified) | 4.51
CNCc1n[nH]c(=O)n1CC1CCCCC1 | -46.5
CCN(C)c1ccc(CNC(=O)c2cc(C(N)=O)cs2)cc1F | 6.36
O=C(NCc1cncc2c1CCN(Cc1cccs1)C2)C1CC1 | 2.13
Cc1nc([C@@H]2C[C@@H]3CCN(C(=O)Cc4cccc(F)c4)C[C@H]3O2)no1 | 4.17
Cc1ccc(S(=O)(=O)Nc2ccc(N3CCSCC3)c(C(=O)O)c2)s1 | 3.54
O=C(c1cccs1)N1C[C@H]2CCC[C@@]2(COCC2CCOCC2)C1 | -68.9
Clc1cccc(Cl)c1CNCCOc1ccccn1 | -13.2
CCNC(=O)N1CCC(NC(=O)NCCc2cccc(C)c2)C1 (stereo unspecified) | -42.2
COc1cc(NCCNC(=O)c2cc[nH]c2C)cc(OC)c1 | -4.33
CCSCCC(C)NC(=O)Nc1cccn(C)c1=O (stereo unspecified) | -2.19
COc1cccc(CN2CCCC(Cn3nc(C)nc3C)C2)c1 (stereo unspecified) | -13.4
CC(C)c1nsc(N2CCn3c(nnc3C(F)(F)F)C2)n1 | 5.83
Cc1nc(C)n(CCCNc2ncnc3onc(C)c23)n1 | -7.12

Compound | cytotoxicity at 10 µM [%]
Cc1ccc(CN2CC[C@@H](N3CCOCC3)[C@@H]2Cc2cccnc2)o1 | 9.55
CCOCC(=O)N1C[C@@H]2COC[C@]2(c2nc(C)no2)C1 | -90.9
CC(CCn1cccn1)N1CCC(n2cc(C(C)(C)N)nn2)CC1 (stereo unspecified) | -4.78
CC(C)n1cc(C(=O)NC2CN3CCC2CC3)c2ccccc21 (stereo unspecified) | -59.7
CC(O)CNC(=O)NCc1ccc(N2CCNC(=O)C2)cc1 (stereo unspecified) | -7.23
CN(CCN1CCN(c2ccccc2)CC1)C(=O)Nc1ccncc1 | 11.5
COCCCN(Cc1ccccn1)S(=O)(=O)Cc1ccccc1 | 14.4
CC(C)n1cc(CN2CCCN(C(=O)C3(C)CCOCC3)CC2)cn1 | -48.2
O=C(CN(CC(O)c1ccc(F)cc1)C1CC1)NC1CCOCC1 (stereo unspecified) | 0.0428
CCNC(=O)[C@@H]1C[C@H](n2cc(CC3CCCCC3)nn2)CN1 | 1.06
CN1CC=C(c2noc(CCC(=O)N3CCc4ccccc4C3)n2)CC1 | 6.97
Cc1nn(C)c(N(C)C)c1CNCc1ccnc(N2CCCC2)c1 | -11.4
O=C(c1ccn(-c2ccccc2Cl)n1)N1CCCSCC1 | 4.22
Cc1ccc2c(c1)C(=O)NCC1(CCN(Cc3ccccc3)CC1)O2 | -26.9
Cc1cnn(CC2CN(Cc3nc(C)c4ccccc4n3)CCO2)c1 (stereo unspecified) | -35.6
COCCN1C(=O)CC[C@@H]2[C@@H]1CCN2Cc1c(C)noc1C | 6.57
CC(c1cc(F)ccc1F)N(C)C(=O)NCc1ccnc(N(C)C)c1 (stereo unspecified) | -16.8
CCOCCC(=O)NC(Cc1ccc(C)cc1)c1ccccn1 (stereo unspecified) | -1.55
CCc1nc(CN2CCCC(N(C)Cc3cnn(C)c3)C2)no1 (stereo unspecified) | -14.5
Cc1nnc(C(C)N(C)Cc2c(C)nn(-c3ccccc3)c2C)o1 (stereo unspecified) | -4.73
Cc1noc(C)c1CN1CCC2(COCc3cnc(N(C)C)nc32)C1 (stereo unspecified) | 9.93
CCC(CC)N(Cc1cc(=O)n(C)c(=O)n1C)C1CC1 | 15.8
COC1CCCOC12CCN(C(=O)c1ccc3[nH]nnc3c1)CC2 (stereo unspecified) | -3.97

Compound | cytotoxicity at 10 µM [%]
O=C(NC1CCCCC1)N1CCC(n2cc(-c3ccccn3)nn2)CC1 | 4.49
CC(C)CCn1cc(C(=O)NC2CCS(=O)(=O)C2)c2ccccc2c1=O (stereo unspecified) | -3.68
O=C(CCN1CCCC1=O)Nc1cnn(-c2ccccc2Cl)c1 | 5.65
Cc1cnn(C2CN(CC(O)c3ccc4c(c3)OCCO4)C2)c1 (stereo unspecified) | 21.9
CC(C)c1csc(C2CCCN(C(=O)Cn3ccccc3=O)C2)n1 (stereo unspecified) | -14.4
CCc1nc(C)sc1CN1CC[C@@](O)(C2CCOCC2)[C@H](C)C1 | 1.71
Cc1ccc2cc(CNCCCN3CCOCC3)c(=O)[nH]c2c1 | -0.336
CN([C@@H]1CC[C@@H](N2CCCC2)[C@@H]1O)S(=O)(=O)c1ccccc1 | -4.29
FC(F)(F)COCCN1CCN(c2ccc3nncn3n2)CC1 | -7.77
CN(CCO)Cc1nnc(C2CCN(C(=O)C(C)(C)C)CC2)n1C | 22.6
COCCn1/c(=N/C(=O)C(C)C)sc2cc(Cl)ccc21 | -5.26
O=C(NCCc1ccccc1)N1CCC(C2OCCO2)CC1 | -46.5
COc1ccc(CNC(=O)Nc2ccc(N3CCCC3)nc2)cc1O | -18.1
CC(C)c1nc(C2CCCN2Cc2nccn2CC(F)(F)F)no1 (stereo unspecified) | -18.9
Cc1cc(NC(=O)N2CCC[C@@H]2CO)nn1-c1ccccc1Cl | -1.29
CCc1noc(CN(C)CCC(=O)Nc2ccccc2C#N)n1 | 9.69
Cc1ccsc1CN(C)C(=O)Cn1nc(-c2ccc(F)cc2)oc1=O | 1.31
O=C1NCCCCC1NCc1csc(-c2ccc(F)cc2)n1 (stereo unspecified) | -13.5
O[C@@]1(CNCC2(Cn3cccn3)CC2)CCCN2CCCC[C@@H]21 | 4.13
COCCCNC(=O)C1CN(C(=O)c2cnccn2)C1 | 0.722
CC(C)(C)OC(=O)N1CCCN(c2nnc(C3CC3)s2)CC1 | 8.05
COCCn1c(=O)n(C)c(=O)c2ccc(C3CCN(C(C)=O)CC3)nc21 | 4.89
Cc1cc(C2CCCN2CC(=O)N(CCC#N)c2ccccc2F)on1 (stereo unspecified) | -1.5

Compound | cytotoxicity at 10 µM [%]
Fc1ccc(C2(c3noc(CCN4CCCCO4)n3)CCOC2)cc1 (stereo unspecified) | -1.54
Cn1ccnc1CN1CCN(CC(=O)NCc2cccs2)CC1 | -8.25
CC(C)CNC(=O)CC1OCCc2ccsc21 (stereo unspecified) | -3.49
CC1CCCCN1CCNC(=O)c1ccn(-c2ccc(F)cc2)n1 (stereo unspecified) | -1.91
CCOC(=O)N1CCN(C(=O)c2ccc3ccn(C)c3c2)CC1 | -6.57
O=C(c1cc(F)ccc1F)C1CCN(C(=O)c2cccnc2O)CC1 | -3.99
O=C(CC1CCCC1)NCCNCc1cccc2c1OCCO2 | -0.912
c1ncn(CC2CN(Cc3noc(C4CC4)n3)CCO2)n1 (stereo unspecified) | 1.59
CCOc1cccc(CNC(=O)N2CCC(Cc3cnn(C)c3)C2)c1 (stereo unspecified) | -3.16
Cc1cc(CN2CCC(CNC(=O)Cc3ccc(F)cc3)C2)[nH]n1 (stereo unspecified) | -139
Cc1ccc(C(=O)Nc2ccc(OC3CCN(C)CC3)cc2)c(C)c1 | 7.48
Cc1ncsc1CN1CCn2c(COc3cccnc3)cnc2C1C (stereo unspecified) | 9.16
COc1ncccc1CN1Cc2nccn2CC(Cn2cccn2)C1 (stereo unspecified) | -106
O=C(NCc1cnn2cccnc12)C1CC(=O)N(Cc2cccnc2)C1 (stereo unspecified) | 8.21
COCCn1c2c(ccc1=O)CC(N)CC2 (stereo unspecified) | 9.77
O=C(NCCN1CCOC1=O)c1ccc2sccc2c1 | 12.9
CC(=O)N1CCCC(c2cnc(-c3c(C)nn(C)c3C)cn2)C1 (stereo unspecified) | 1.95
O=C(NC1CCCC1)O[C@H]1COCCN(c2nc3ccccc3o2)C1 | -3.51
COC(=O)N1CCN(Cc2ccccc2C(C)(C)C#N)CC1 | -3.53
Cn1cc(CN2CCOC(CCNC(=O)c3ccsc3)C2)cn1 (stereo unspecified) | 2.72
O=C(CCc1ccco1)N1CCC(Nc2cccnn2)CC1 | -20.3
CCCn1c(C)c(CC(=O)NCCC(N)=O)c2c1CC(C)(C)CC2=O | 9.36
O=C(O)C1(Oc2cccc(F)c2)CCN(c2ccncc2)CC1 | 0.423

Compound | cytotoxicity at 10 µM [%]
Cc1ccccc1C(=O)NC(C)CN1CCOC1=O (stereo unspecified) | 4.33
COC(C)(CNS(=O)(=O)c1cnn(C)c1)c1ccccc1F (stereo unspecified) | -4.8
COCCC(=O)N1CC2(CCN(Cc3ccccc3Cl)CC2)C1 | -73.1
COc1ccc(C(C)CCNC2CCN(c3ccccn3)CC2)cc1 (stereo unspecified) | 5.29
CN1CCN(CCCOc2ccccc2CN2C[C@H]3CC[C@H]2C3)CC1 | -7.88
Cc1cc2nccc(C3CCCN(C(=O)c4cnccn4)C3)n2n1 (stereo unspecified) | 10.5
CC(C)c1cc(C(=O)NCCN2CCCCC2CO)on1 (stereo unspecified) | 2.07
COc1ccc(C(C)NC(=O)Nc2nccs2)cc1OC (stereo unspecified) | 4.37
CC(C)N1CCC(C(=O)NC[C@H]2CCc3ccccc3O2)CC1 | 11.1
O=S(=O)(C1CC1)N1CCC2(COCc3cnc(N4CCOCC4)nc32)C1 (stereo unspecified) | -5.44
COc1cc(CNCC(C)O)cc(Cl)c1OCc1ccc(C)cc1 (stereo unspecified) | -5.23
CC1c2ncc(CN3CCN(C)CC3)n2CCN1Cc1ccc(F)cc1 (stereo unspecified) | 2.49
O=S(=O)(NCCc1nc(-c2cccnc2)n[nH]1)NCc1ccccc1 | 7.02
Cn1nc(C2CN(S(C)(=O)=O)C2)c2nccnc21 | -13.2
CCN(C)Cc1n[nH]c(=O)n1-c1ccc(C)c(C)c1 | 6.27
CC(Nc1ccc(C#N)cc1F)c1cccc(S(N)(=O)=O)c1 (stereo unspecified) | -3.86
Cc1cc(C2CCCN2Cc2nc(-c3ccco3)no2)on1 (stereo unspecified) | 7.53
CN1CCCN(c2nc(C3CC3)ns2)CC1 | -3.23
Cc1cccc(CN2C(=O)CO[C@@H]3CN(CCO)C[C@H]32)c1 | -14.1
